ChEMBL document CHEMBL1124727, “Neuronal mapping of the heart with 6-[18F]fluorometaraminol” (1990)

Experiments:
[1] = tested on: Canis familiaris; assay: Tissue concentration in dog spleen after iv administration; format: functional, Canis lupus familiaris
In short: (§1)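 Mongrel dogs (two female, 15.0 and 18.6 kg, 0.45 mCi; two male, 2.0 mCi) given FMR as iv cephalic-vein bolus in 2.0 mL sterile 0.15 M acetate buffer, pH 4.5. Killed 1 h later by iv pentobarbital; tissues washed in saline, blotted, weighed, gamma counted 1 min. Expressed as % kg dose/g, N = 4 (muscle, pancreas, kidney N = 2).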

[2] = tested on: Canis familiaris; assay: Tissue concentration in dog right ventricle after iv administration; format: functional, Canis lupus familiaris, Heart right ventricle; in short: as §1
[3] = tested on: Canis familiaris; assay: Tissue concentration in dog blood after iv administration; format: functional, Canis lupus familiaris; in short: as §1
[4] = tested on: Canis familiaris; assay: Tissue concentration of the compound in dog adrenal cortex after iv administration; format: functional, Canis lupus familiaris; in short: as §1
[5] = species: Canis familiaris; assay: Normalized FMR Concentration in anterior wall of heart of phenol treated canine myocardium; format: functional, Canis lupus familiaris
In short: (§2)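 Mongrel dogs, LV anterior epicardium (LAD region) painted with 88% phenol in ethanol (v/v); 4–7 days later FMR iv, killed 1 h post by pentobarbital/KCl overdose. LV cut into ~1 cm transverse slices, then radial segments, gamma counted; % kg dose/g normalized to highest-activity segment (atria = 100%). Affected area = mean of three lowest contiguous segments in each of two midbasal slices; controls N = 3, treated N = 5.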

[6] = tested on: Canis familiaris; assay: Tissue concentration in dog lung after iv administration; format: functional, Canis lupus familiaris; in short: as §1
[7] = tested on: Canis familiaris; assay: Tissue concentration in dog right atrium after iv administration; format: functional, Canis lupus familiaris, Cardiac atrium; in short: as §1
[8] = tested on: Canis familiaris; assay: Tissue concentration in dog kidney after iv administration; format: functional, Canis lupus familiaris; in short: as §1
[9] = tested on: Canis familiaris; assay: Tissue concentration in dog liver after iv administration; format: functional, Canis lupus familiaris; in short: as §1
[10] = tested on: Canis familiaris; assay: Tissue concentration in dog adrenal medulla after iv administration; format: functional, Canis lupus familiaris; in short: as §1
[11] = tested on: Canis familiaris; assay: Tissue concentration in dog left atrium after iv administration; format: functional, Canis lupus familiaris, Cardiac atrium; in short: as §1
[12] = tested on: Canis familiaris; assay: Tissue concentration in dog pancreas after iv administration; format: functional, Canis lupus familiaris; in short: as §1
[13] = species: Canis familiaris; assay: Normalized FMR Concentration in posterior wall of heart of phenol treated canine myocardium; format: functional, Canis lupus familiaris; in short: as §2
[14] = tested on: Canis familiaris; assay: Tissue concentration in dog left ventricle after iv administration; format: functional, Canis lupus familiaris, Heart left ventricle; in short: as §1
[15] = tested on: Canis familiaris; assay: Tissue concentration in dog muscle after iv administration; format: functional, Canis lupus familiaris; in short: as §1
[16] = tested on: Canis familiaris; assay: Tissue concentration in dog heart after iv administration; format: functional, Canis lupus familiaris
[17] = tested on: Canis familiaris; assay: Tissue concentration in dog thyroid after iv administration; format: functional, Canis lupus familiaris, Thyroid gland
[18] = tested on: Canis familiaris; assay: Tissue concentration in dog left ventricle to blood ratio after iv administration; format: functional, Canis lupus familiaris; in short: as §1
[19] = species: Canis familiaris; assay: Concentration of Endogenous NE and FMR from Midbasal Slices of Phenol-Treated Canine in anterior wall; format: functional, organism-based; conditions: Canis lupus familiaris
In short: (§3)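 Phenol-painted (88% phenol in ethanol, epicardial LV anterior wall near LAD) dogs, 4–7 days post surgery; sacrificed 1 h after iv FMR by pentobarbital/KCl overdose. Midbasal LV slices cut into radial segments, gamma counted; homogenized in cold 0.4 M perchloric acid, NE by HPLC-fluorescence. FMR normalized to highest-activity segment = 100%. Three lowest contiguous segments per slice averaged versus opposed segments; Student's t test.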

[20] = tested on: Rattus norvegicus; assay: Neuronal selectivity expressed as Concentration in spleen after iv administration in rat, pretreated with 6-hydroxydopamine (control = 0.85+/-0.005); format: functional, organism-based; conditions: tested as the 3H-labelled form
[21] = tested on: Rattus norvegicus; assay: Neuronal selectivity expressed as Concentration in left atrium after iv administration in rat, pretreated with 6-hydroxydopamine (control =4.75+/-0.28); conditions: Cardiac atrium, tested as the 3H-labelled form
[22] = tested on: Rattus norvegicus; assay: Neuronal selectivity expressed as Concentration in right ventricle after iv administration in rat, pretreated with 6-hydroxydopamine (control = 4.86+/-0.24); conditions: Heart right ventricle, tested as the 3H-labelled form
[23] = tested on: Rattus norvegicus; assay: Neuronal selectivity expressed as Concentration in blood after iv administration in rat, pretreated with 6-hydroxydopamine (control = 0.065+/-0.005); format: functional, organism-based; conditions: tested as the 3H-labelled form
[24] = tested on: Rattus norvegicus; assay: Neuronal selectivity expressed as Concentration in rigt atrium after iv administration in rat, pretreated with 6-hydroxydopamine (control = 4.86+/-0.68); conditions: Cardiac atrium, tested as the 3H-labelled form
[25] = species: Canis familiaris; assay: Concentration of Endogenous NE and FMR from Midbasal Slices of Phenol-Treated Canine in posterior wall; format: functional, organism-based; conditions: Canis lupus familiaris; in short: as §3
[26] = tested on: Rattus norvegicus; assay: Neuronal selectivity expressed as Concentration in left ventricle after iv administration in rat, pretreated with 6-hydroxydopamine (control = 4.10+/-0.23); conditions: Heart left ventricle, tested as the 3H-labelled form

Structure (SMILES) | [3H] concentration [1] [% kg dose g-1] | [3H] concentration [3] [% kg dose g-1] | [3H] concentration [6] [% kg dose g-1] | [3H] concentration [9] [% kg dose g-1] | [3H] concentration [10] [% kg dose g-1] | [3H] concentration [16] [% kg dose g-1] | [3H] concentration [17] [% kg dose g-1] | [3H] concentration [18] [% kg dose g-1] | other results
CC(N)C(O)c1cc(O)ccc1F (centres undefined) | 0.69 | 0.04 | 0.26 | 0.33 | 9.89 |  |  |  | [3H] concentration [2]: 0.89 % kg dose g-1; [3H] concentration [4]: 0.59 % kg dose g-1; [3H] concentration [5]: 14.5 % kg dose g-1; [3H] concentration [7]: 1.44 % kg dose g-1; [3H] concentration [8]: 0.41 % kg dose g-1; [3H] concentration [11]: 1.54 % kg dose g-1; [3H] concentration [12]: 0.6 % kg dose g-1; [3H] concentration [13]: 53.8 % kg dose g-1; [3H] concentration [14]: 1.24 % kg dose g-1; [3H] concentration [15]: 0.07 % kg dose g-1
CC(N)C(O)c1ccc(I)c(O)c1 (centres undefined) | 0.26 | 0.04 | 0.25 | 0.5 | 0.45 | 0.17 | 0.2 | 4 | 
CC(N)C(O)c1cc(O)ccc1I (centres undefined) | 0.08 | 0.05 | 0.26 | 0.49 | 0.2 | 0.05 | 0.06 | 1 | 
NC[C@H](O)c1ccc(O)c(O)c1 |  |  |  |  |  |  |  |  | Concentration [19]: 303 ng/g; Concentration [20]: 0.25 % dose g-1; Concentration [21]: 0.39 % dose g-1; Concentration [22]: 0.41 % dose g-1; Concentration [23]: 0.052 % dose g-1; Concentration [24]: 0.29 % dose g-1; Concentration [25]: 1460 ng/g; Concentration [26]: 0.6 % dose g-1
